These results are taken from ChEMBL document CHEMBL3259775, “Towards the development of 5-HT₇ ligands combining serotonin-like and arylpiperazine moieties” (Eur J Med Chem, 2014).

Molecules are shown by their SMILES.

The target of one experiment is T1, 5-hydroxytryptamine receptor 7 (Homo sapiens, UniProt P34969). Kind of experiment: Displacement of [3H]5-HT from human 5-HT7 receptor expressed in HEK293 cells after 30 mins by microbeta counting analysis. Format: cell-based. (In general: Loss of bound radioactivity is the signal in a displacement assay; it reports binding, not function.)
T1 sequence (P34969 whole entry): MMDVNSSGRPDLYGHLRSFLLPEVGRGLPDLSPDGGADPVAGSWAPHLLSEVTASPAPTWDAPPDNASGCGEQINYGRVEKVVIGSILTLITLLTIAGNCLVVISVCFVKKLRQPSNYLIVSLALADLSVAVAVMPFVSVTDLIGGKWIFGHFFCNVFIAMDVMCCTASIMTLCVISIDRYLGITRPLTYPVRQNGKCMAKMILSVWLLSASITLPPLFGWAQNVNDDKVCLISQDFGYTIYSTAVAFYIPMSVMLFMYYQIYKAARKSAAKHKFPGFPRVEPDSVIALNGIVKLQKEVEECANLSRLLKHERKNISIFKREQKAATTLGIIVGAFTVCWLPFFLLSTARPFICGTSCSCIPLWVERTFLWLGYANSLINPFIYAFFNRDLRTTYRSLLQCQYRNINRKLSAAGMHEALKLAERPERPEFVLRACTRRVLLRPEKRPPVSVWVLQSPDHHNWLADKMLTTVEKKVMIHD
Turning to `CN(CCN1CCN(c2ccccc2)CC1)c1cccc([N+](=O)[O-])c1`, the Ki (commonly the dissociation constant of the complex between target and ligand, obtained from inhibition or displacement) came out at 332 nM.
Compound `CCCN(CCCN1CCN(c2ccccc2)CC1)c1cccc(O)c1` had an inhibitory constant (Ki) of 20.8 nM. Compared with the last compound, the Ki is about 16-fold lower.
Still for that read-out and setting: the result for `CN(CCN1CCN(c2ccccc2)CC1)c1cccc(NS(C)(=O)=O)c1` reads 57 nM; that for `Oc1cccc(NCCN2CCN(c3ccccc3)CC2)c1`, 252 nM; that for `CN(CCCN1CCN(c2cccc3ccccc23)CC1)c1cccc(O)c1`, 2.9 nM.
The same measure, in the same setting: the result for `CN(CCCN1CCC(N(c2ccccc2)c2ccccc2)CC1)c1cccc(O)c1` reads 310 nM; that for `Oc1cccc(CCCCN2CCN(c3ccccc3)CC2)c1`, 3.1 nM.
The same measure, in the same setting: the result for `Oc1cccc(N(CCCN2CCN(c3ccccc3)CC2)Cc2ccccc2)c1` reads 92.5 nM.
`CN(CCCN1CCN(c2ccccc2)CC1)c1cccc(NS(C)(=O)=O)c1` gave a Ki of 39.6 nM. This Ki lies about 2.3-fold lower than the previous one.
In the case of `CN(CCCN1CCN(c2ccccc2)CC1)c1cccc(Br)c1`, the Ki amounted to 161 nM.
Compound `O=Cc1cccc(NCCCN2CCN(c3ccccc3)CC2)c1` displayed a Ki of 13.2 nM.
On the same count and under the same terms, the result for `Cc1cccc(N(C)CCCN2CCN(c3ccccc3)CC2)c1` reads 84.8 nM.
Still for that read-out and setting: the result for `Oc1cccc(NCCCN2CCN(c3ccccc3)CC2)c1` reads 10.1 nM; that for `CCN(CCCCCCN1CCN(c2ccccc2)CC1)c1cccc(O)c1`, 191 nM.
`CCc1[nH]c2ccc(O)cc2c1CCN1CCN(c2cccc3ccccc23)CC1` showed an inhibitory constant (Ki) of 6.6 nM. This Ki lies about 29-fold lower than the previous one.
On the same count and under the same terms, the result for `O=S(=O)(c1ccccc1)N(CCCN1CCN(c2ccccc2)CC1)c1cccc(O)c1` reads 12.1 nM; that for `CC(=O)Nc1cccc(N(C)CCCN2CCN(c3ccccc3)CC2)c1`, 161 nM.
Take `COC(=O)c1cccc(NCCCN2CCN(c3ccccc3)CC2)c1`: the inhibition constant (Ki) amounted to 77.9 nM.
Compound `Oc1cccc2c1CC(N1CCN(c3ccccc3)CC1)CC2` (racemic) yielded a Ki of 81.4 nM.
On the same count and under the same terms, the result for `Oc1cccc(CCCN2CCN(c3ccccc3)CC2)c1` reads 40 nM; that for `CN(CCCN1CCN(c2ccccc2)CC1)c1cccc(F)c1`, 112 nM; that for `CN(CCCN1CCC(c2ccccc2)(c2ccccc2)CC1)c1cccc(O)c1`, 242 nM.
Still for that read-out and setting: the result for `CN(CCCCCCN1CCN(c2ccccc2)CC1)c1cccc(O)c1` reads 12 nM.
The same measure, in the same setting: the result for `CN(CCCCCN1CCN(c2ccccc2)CC1)c1cccc(O)c1` reads 16.7 nM; that for `OCc1cccc(NCCCN2CCN(c3ccccc3)CC2)c1`, 109 nM.
As for `Cc1[nH]c2ccc(O)cc2c1CCN1CCN(c2cccc3ccccc23)CC1`, the affinity corresponds to a Ki of 12.8 nM.
On the same count and under the same terms, the result for `NC(=O)c1cccc(NCCCN2CCN(c3ccccc3)CC2)c1` reads 63.3 nM; that for `CN(CCCN1CCN(c2ccccc2)CC1)c1cccc(Cl)c1`, 179 nM.
Take `CN(CCN1CCN(c2ccccc2)CC1)c1cccc(O)c1`: the Ki was found to be 161 nM.
Same read-out and setting: the result for `Oc1cccc(N(CCCN2CCN(c3ccccc3)CC2)c2ccccc2)c1` reads 90.1 nM.
The compound `Oc1cccc(N(CCCCCCN2CCN(c3ccccc3)CC2)Cc2ccccc2)c1` displayed a Ki of 138 nM.
Same read-out and setting: the result for `CN(CCCCCCN1CCN(c2cccc(C(F)(F)F)c2)CC1)c1cccc(O)c1` reads 95.6 nM.
As to `CN(CCCCCCN1CCC(c2ccccc2)CC1)c1cccc(O)c1`, the affinity corresponds to a Ki of 226 nM.
Still for that read-out and setting: the result for `CN(CCCN1CCN(c2ccc3ccccc3c2)CC1)c1cccc(O)c1` reads 434 nM; that for `CN(CCCCCCN1CCN(c2cccc3ccccc23)CC1)c1cccc(O)c1`, 39.4 nM.

In another experiment the target is T1, 5-hydroxytryptamine receptor 7. Nature of the experiment: Displacement of [3H]5-HT from human 5-HT7 receptor expressed in HEK293 cells at 10^-5 mol/L after 30 mins by microbeta counting analysis. It is filed as cell-based. A digest of the protocol: (§1)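 Membranes incubated 30 min at 25 °C with 5 nmol/L [3H]5-HT in 50 mM Tris-HCl pH 7.4 containing pargyline, CaCl2 and ascorbic acid, with the test compound at a single fixed concentration. Non-specific binding with 100 µM cold 5-HT; separation by filtration; result reported as % displacement.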
For the compound `Oc1ccc2[nH]cc(CCN3CCN(c4cccc(-c5ccccc5)c4)CC3)c2c1`, the inhibition – broadly, how much of the control response was suppressed – is 88%.
On the same count and under the same terms, the result for `CN(CCN1CCN(Cc2ccccc2)CC1)c1cccc(O)c1` reads 82%; that for `CN(CCCCCCN1CCN(c2ccnc3cc(Cl)ccc23)CC1)c1cccc(O)c1`, 74%.
The same measure, in the same setting: the result for `CN(CCN1CCN(c2ccccc2)CC1)c1cccc(N)c1` reads 85%; that for `Oc1cccc(OCCN2CCN(c3ccccc3)CC2)c1`, 42%.

For the next experiment the target is unchanged. Nature of the experiment: Displacement of [3H]5-HT from human 5-HT7 receptor expressed in HEK293 cells at 10^-6 mol/L after 30 mins by microbeta counting analysis. Format: cell-based. A digest of the protocol:
as §1
Consider `Oc1ccc2[nH]cc(CCN3CCN(c4cccc(-c5ccccc5)c4)CC3)c2c1`, for which the inhibition worked out at 42%.
`CN(CCN1CCN(Cc2ccccc2)CC1)c1cccc(O)c1` displayed an inhibition of 42%.
Regarding `CN(CCCCCCN1CCN(c2ccnc3cc(Cl)ccc23)CC1)c1cccc(O)c1`, the inhibition stood at 28%.
`CN(CCN1CCN(c2ccccc2)CC1)c1cccc(N)c1`: the inhibition came out at 40%.
Regarding `Oc1cccc(OCCN2CCN(c3ccccc3)CC2)c1`, the inhibition is 21%.

The target is the same in a further experiment. Nature of the experiment: Antagonist activity at human 5-HT7 receptor expressed in CHO cells assessed as residual 5-HT-stimulated cAMP accumulation at 1 uM relative to control. A general note: Cyclic AMP is a second messenger, typically raised through Gs and lowered through Gi signalling.
Consider `CN(CCN1CCN(c2ccccc2)CC1)c1cccc(NS(C)(=O)=O)c1`, for which the % serotonin response was found to be 48%.
Same read-out and setting: the result for `CN(CCCCCCN1CCN(c2ccccc2)CC1)c1cccc(O)c1` reads 56%; that for `CN(CCCCCN1CCN(c2ccccc2)CC1)c1cccc(O)c1`, 69%.
